The values that follow come from ChEMBL document CHEMBL4038273, “MAO enzymes inhibitory activity of new benzimidazole derivatives including hydrazone and propargyl side chains” (Eur J Med Chem, 2017).

Data set [1] deals with Salmonella typhimurium. As to the kind of experiment: Genotoxicity in Salmonella typhimurium TA100 assessed as increase in number of revertants at 2.5 mg/ml in absence of aroclor-1254-induced Sprague-Dawley rat liver microsomal S9 fraction by Ames-MPF assay relative to baseline. In kind it is toxicity. The conditions noted are these: salmonella enterica subsp. enterica serovar typhimurium, microsomes. In short, it runs like this:
(§1)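 AmesMPF 98/100 fluctuation format with S. typhimurium TA98 (frameshift) and TA100 (base-pair substitution), run with and without S9. Compounds were made up in DMSO at 0.156–5 mg/mL, six levels; solvent control was 4% DMSO. With S9, positive controls were 2-aminoanthracene at 1 µg/mL (TA98) and 2.5 µg/mL (TA100). Wells turned yellow by pH drop were scored positive. Fold over baseline is mean positive wells divided by (zero-dose mean + 1 SD). Student's t-test, p<0.05.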

The subject of data set [2] is Salmonella typhimurium. As to the kind of experiment: Genotoxicity in Salmonella typhimurium TA98 assessed as increase in number of revertants at 5 mg/ml in absence of aroclor-1254-induced Sprague-Dawley rat liver microsomal S9 fraction by Ames-MPF assay relative to baseline. In kind it is toxicity. The conditions noted are these: salmonella enterica subsp. enterica serovar typhimurium, microsomes. In outline:
as §1
Background: Liver microsomes are vesicles of endoplasmic reticulum, rich in cytochrome P450 enzymes.

Data set [3] deals with Salmonella typhimurium. Briefly: Genotoxicity in Salmonella typhimurium TA100 assessed as increase in number of revertants at 2.5 mg/ml in presence of aroclor-1254-induced Sprague-Dawley rat liver microsomal S9 fraction by Ames-MPF assay relative to baseline. Particulars: salmonella enterica subsp. enterica serovar typhimurium, microsomes. In kind it is toxicity. In outline:
as §1

Data set [4] concerns Salmonella typhimurium. Briefly: Genotoxicity in Salmonella typhimurium TA100 assessed as increase in number of revertants at 1.25 mg/ml in absence of aroclor-1254-induced Sprague-Dawley rat liver microsomal S9 fraction by Ames-MPF assay relative to baseline. The conditions noted are these: salmonella enterica subsp. enterica serovar typhimurium, microsomes. In kind it is toxicity. In short, it runs like this: as §1

For data set [5], the system named is Salmonella typhimurium. As to the kind of experiment: Genotoxicity in Salmonella typhimurium TA100 assessed as increase in number of revertants at 5 mg/ml in presence of aroclor-1254-induced Sprague-Dawley rat liver microsomal S9 fraction by Ames-MPF assay relative to baseline. In kind it is toxicity. Particulars: salmonella enterica subsp. enterica serovar typhimurium, microsomes. In outline: as §1

Data set [6] has as its system Salmonella typhimurium. As to the kind of experiment: Genotoxicity in Salmonella typhimurium TA98 assessed as increase in number of revertants at 0.3125 mg/ml in absence of aroclor-1254-induced Sprague-Dawley rat liver microsomal S9 fraction by Ames-MPF assay relative to baseline. In kind it is toxicity. The conditions noted are these: salmonella enterica subsp. enterica serovar typhimurium, microsomes. In outline: as §1

Data set [7] relates to Salmonella typhimurium. Briefly: Genotoxicity in Salmonella typhimurium TA98 assessed as increase in number of revertants at 2.5 mg/ml in presence of aroclor-1254-induced Sprague-Dawley rat liver microsomal S9 fraction by Ames-MPF assay relative to baseline. The conditions noted are these: salmonella enterica subsp. enterica serovar typhimurium, microsomes. In kind it is toxicity. In short, it runs like this: as §1

The test system of data set [8] is Salmonella typhimurium. Briefly: Genotoxicity in Salmonella typhimurium TA100 assessed as increase in number of revertants at 5 mg/ml in absence of aroclor-1254-induced Sprague-Dawley rat liver microsomal S9 fraction by Ames-MPF assay relative to baseline. In kind it is toxicity. Particulars: salmonella enterica subsp. enterica serovar typhimurium, microsomes. In outline:
as §1

Data set [9] has as its system Salmonella typhimurium. As to the kind of experiment: Genotoxicity in Salmonella typhimurium TA98 assessed as increase in number of revertants at 1.25 mg/ml in presence of aroclor-1254-induced Sprague-Dawley rat liver microsomal S9 fraction by Ames-MPF assay relative to baseline. In kind it is toxicity. Particulars: salmonella enterica subsp. enterica serovar typhimurium, microsomes. In short, it runs like this: as §1

The test system of data set [10] is Salmonella typhimurium. As to the kind of experiment: Genotoxicity in Salmonella typhimurium TA98 assessed as increase in number of revertants at 0.625 mg/ml in absence of aroclor-1254-induced Sprague-Dawley rat liver microsomal S9 fraction by Ames-MPF assay relative to baseline. In kind it is toxicity. The conditions noted are these: salmonella enterica subsp. enterica serovar typhimurium, microsomes. In short, it runs like this:
as §1

The test system of data set [11] is Salmonella typhimurium. Briefly: Genotoxicity in Salmonella typhimurium TA98 assessed as increase in number of revertants at 0.156 mg/ml in absence of aroclor-1254-induced Sprague-Dawley rat liver microsomal S9 fraction by Ames-MPF assay relative to baseline. In kind it is toxicity. Particulars: salmonella enterica subsp. enterica serovar typhimurium, microsomes. In short, it runs like this: as §1

Data set [12] addresses T1, Amine oxidase [flavin-containing] B (Homo sapiens, UniProt P27338).
T1 sequence (P27338 whole entry): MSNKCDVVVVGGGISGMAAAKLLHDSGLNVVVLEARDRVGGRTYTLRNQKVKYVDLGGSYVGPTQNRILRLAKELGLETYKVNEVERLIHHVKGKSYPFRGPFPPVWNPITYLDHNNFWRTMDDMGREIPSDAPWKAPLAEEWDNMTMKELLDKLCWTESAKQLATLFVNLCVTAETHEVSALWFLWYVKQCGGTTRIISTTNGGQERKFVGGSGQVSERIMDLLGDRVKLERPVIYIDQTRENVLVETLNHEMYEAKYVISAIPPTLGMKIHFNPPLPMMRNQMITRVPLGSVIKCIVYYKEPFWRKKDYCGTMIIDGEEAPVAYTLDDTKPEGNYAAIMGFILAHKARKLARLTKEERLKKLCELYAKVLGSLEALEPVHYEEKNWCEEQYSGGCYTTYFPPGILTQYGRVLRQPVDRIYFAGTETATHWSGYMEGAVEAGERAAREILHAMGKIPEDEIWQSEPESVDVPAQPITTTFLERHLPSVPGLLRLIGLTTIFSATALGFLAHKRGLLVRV
Briefly: Inhibition of recombinant human MAO-B expressed in baculovirus infected BTI insect cells using tyramine as substrate pretreated for 30 mins followed by substrate addition incubated for 30 mins measured at 5 mins interval by horse-radish peroxidase/amplex red-based fluorometric method. In kind it is cell-based.

The species named for a further data set is Homo sapiens. Briefly: Selectivity index, ratio of IC50 for recombinant human MAO-A expressed in baculovirus infected BTI insect cells to IC50 for recombinant human MAO-B expressed in baculovirus infected BTI insect cells. In outline:
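Selectivity index calculated as IC50(MAO-A)/IC50(MAO-B), with both IC50 values from the fluorometric tyramine/HRP/Amplex Red inhibition assay.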

The subject of data set [13] is Salmonella typhimurium. Briefly: Genotoxicity in Salmonella typhimurium TA98 assessed as increase in number of revertants at 2.5 mg/ml in absence of aroclor-1254-induced Sprague-Dawley rat liver microsomal S9 fraction by Ames-MPF assay relative to baseline. Particulars: salmonella enterica subsp. enterica serovar typhimurium, microsomes. In kind it is toxicity. In short, it runs like this: as §1

For data set [14], the system named is Salmonella typhimurium. Briefly: Genotoxicity in Salmonella typhimurium TA98 assessed as increase in number of revertants at 0.625 mg/ml in presence of aroclor-1254-induced Sprague-Dawley rat liver microsomal S9 fraction by Ames-MPF assay relative to baseline. In kind it is toxicity. The conditions noted are these: salmonella enterica subsp. enterica serovar typhimurium, microsomes. In short, it runs like this: as §1

The test system of data set [15] is Salmonella typhimurium. As to the kind of experiment: Genotoxicity in Salmonella typhimurium TA100 assessed as increase in number of revertants at 1.25 mg/ml in presence of aroclor-1254-induced Sprague-Dawley rat liver microsomal S9 fraction by Ames-MPF assay relative to baseline. In kind it is toxicity. Particulars: salmonella enterica subsp. enterica serovar typhimurium, microsomes. In outline:
as §1

For data set [16], the system named is Salmonella typhimurium. Briefly: Genotoxicity in Salmonella typhimurium TA100 assessed as increase in number of revertants at 0.156 mg/ml in absence of aroclor-1254-induced Sprague-Dawley rat liver microsomal S9 fraction by Ames-MPF assay relative to baseline. In kind it is toxicity. Particulars: salmonella enterica subsp. enterica serovar typhimurium, microsomes. In outline:
as §1

The subject of data set [17] is Salmonella typhimurium. Briefly: Genotoxicity in Salmonella typhimurium TA100 assessed as increase in number of revertants at 0.3125 mg/ml in presence of aroclor-1254-induced Sprague-Dawley rat liver microsomal S9 fraction by Ames-MPF assay relative to baseline. In kind it is toxicity. The conditions noted are these: salmonella enterica subsp. enterica serovar typhimurium, microsomes. In outline: as §1

Data set [18] has as its system Salmonella typhimurium. Briefly: Genotoxicity in Salmonella typhimurium TA98 assessed as increase in number of revertants at 0.3125 mg/ml in presence of aroclor-1254-induced Sprague-Dawley rat liver microsomal S9 fraction by Ames-MPF assay relative to baseline. In kind it is toxicity. Particulars: salmonella enterica subsp. enterica serovar typhimurium, microsomes. In outline:
as §1

Data set [19] relates to Salmonella typhimurium. As to the kind of experiment: Genotoxicity in Salmonella typhimurium TA100 assessed as increase in number of revertants at 0.625 mg/ml in absence of aroclor-1254-induced Sprague-Dawley rat liver microsomal S9 fraction by Ames-MPF assay relative to baseline. In kind it is toxicity. Particulars: salmonella enterica subsp. enterica serovar typhimurium, microsomes. In outline: as §1

The test system of data set [20] is Salmonella typhimurium. Briefly: Genotoxicity in Salmonella typhimurium TA98 assessed as increase in number of revertants at 1.25 mg/ml in absence of aroclor-1254-induced Sprague-Dawley rat liver microsomal S9 fraction by Ames-MPF assay relative to baseline. In kind it is toxicity. The conditions noted are these: salmonella enterica subsp. enterica serovar typhimurium, microsomes. In outline: as §1

As to `C#CCn1c(-c2ccc(C(=O)N/N=C/c3cccnc3)cc2)nc2ccccc21`, the “fold change (FC)” value with Salmonella typhimurium [1] was found to be 0.74; with Salmonella typhimurium [2], 0.46; in the data set on Salmonella typhimurium [3], 0.27; in the data set with Salmonella typhimurium [4], 0.64; in the data set with Salmonella typhimurium [5], 0.07; with Salmonella typhimurium [6] it was 0.74. For the same compound, the “fold change (FC)” value in the data set with Salmonella typhimurium [7] turned out to be 0.52; in the data set on Salmonella typhimurium [8], 0.89; with Salmonella typhimurium [9], 0.52; with Salmonella typhimurium [10] it was 0.51; in the data set on Salmonella typhimurium [11], 1.03; in the data set with Salmonella typhimurium [13], 0.4. Also, the “fold change (FC)” value is given as 0.35 in the data set with Salmonella typhimurium [14]; 0.33 with Salmonella typhimurium [15]; 0.74 with Salmonella typhimurium [16]; 0.27 in the data set on Salmonella typhimurium [17]; 0.35 in the data set with Salmonella typhimurium [18]; 0.84 in the data set with Salmonella typhimurium [19]. Also, the “fold change (FC)” value in the data set with Salmonella typhimurium [20] is 0.68. In addition, the IC50 – broadly, the point on the concentration scale where inhibition reaches its midpoint – in [12] worked out at 75 nM. Moreover, the Ratio IC50 in the data set listed under Homo sapiens amounted to 128.

For the compound `C#CCn1c(-c2ccc(C(=O)N/N=C/c3ccc(F)cc3)cc2)nc2ccccc21`, the “fold change (FC)” value in the data set with Salmonella typhimurium [1] worked out at 1.78; in the data set on Salmonella typhimurium [2], 0.34; with Salmonella typhimurium [3] it was 1.88; with Salmonella typhimurium [4] it was 0.59; in the data set on Salmonella typhimurium [5] it was 1.94; with Salmonella typhimurium [6], 0.46. Also, the “fold change (FC)” value in the data set on Salmonella typhimurium [7] stood at 2.95; in the data set on Salmonella typhimurium [8] it was 1.63; in the data set on Salmonella typhimurium [9], 2.13; in the data set with Salmonella typhimurium [10] it was 0.23; in the data set with Salmonella typhimurium [11], 0.68; in the data set with Salmonella typhimurium [13], 0.28. Moreover, the “fold change (FC)” value was found to be 2.01 with Salmonella typhimurium [14]; 1.46 with Salmonella typhimurium [15]; 0.89 in the data set on Salmonella typhimurium [16]; 0.49 with Salmonella typhimurium [17]; 2.13 with Salmonella typhimurium [18]; 0.69 in the data set on Salmonella typhimurium [19]. The “fold change (FC)” value in the data set with Salmonella typhimurium [20] was 0.28. Moreover, in [12], the IC50 was found to be 136 nM. In the data set filed under Homo sapiens, the Ratio IC50 turned out to be 6.26.
